These results are taken from ChEMBL document CHEMBL2321820, “Discovery of HSD-621 as a Potential Agent for the Treatment of Type 2 Diabetes” (ACS Med Chem Lett, 2013).

Broadly, the inhibition in vivo is the relative decrease from the control value, in per cent. The term half-life denotes the time in which the quantity being followed falls by half. A high value points to slow decline. Usually IC50 stands for the midpoint of a concentration-inhibition curve. A word on the bioavailability: it is dose-corrected exposure relative to a reference, in per cent. High values mean much systemic uptake, low ones little systemic uptake. One may read the AUC as the area under the concentration-time curve, a measure of exposure. Lower therefore signals less exposure. A word on the clearance: it is the rate of elimination divided by the concentration. Low values mean a low capacity for elimination, high ones a high capacity for elimination. The term Tmax denotes the time at which the peak concentration occurs. A word on the Cmax: it is the peak of the concentration-time curve.

In series [1] the test system is Mus musculus. The series is described as follows: Ex vivo inhibition of 11beta-HSD1 in C57B16 mouse epididymal fat assessed as conversion of [3H]-cortisone to [3H]-cortisol at 10 mg/kg, po after 5 hrs by HPLC analysis relative to vehicle-treated control. It is filed as functional. In short, it runs like this:
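Mice were dosed orally at 10 mg/kg. Epididymal fat was collected 5 h after dosing for the ex vivo readout.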

Series [2] is described as follows: Half life in human liver microsomes. It is filed as ADME, Microsome. In general terms: Liver microsomes are vesicles of endoplasmic reticulum, rich in cytochrome P450 enzymes.
Series [3] has as its target T1, 11-beta-hydroxysteroid dehydrogenase 1 (Mus musculus, UniProt P50172). Description: Inhibition of mouse 11beta-HSD1 expressed in CHO cells […] incubated for 30 mins prior to substrate addition measured after 120 mins by chemiluminescence assay in presence of 10% human serum. It is filed as cell-based. The essentials: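 Cell-based assay with 10% (v/v) human serum in the culture medium. Run in duplicate, with 11-point 2-fold dilutions giving the IC50. Lower threshold was 10 nM.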

For series [4], the target named is T1, 11-beta-hydroxysteroid dehydrogenase 1. The series is described as follows: Inhibition of mouse 11beta-HSD1 expressed in CHO cells […] incubated for 30 mins prior to substrate addition measured after 120 mins by chemiluminescence assay. It is filed as cell-based. In short, it runs like this:
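Cell-based assay run in duplicate. Compounds were tested as 11-point 2-fold dilutions, and IC50 was derived. Lower assay threshold was 10 nM.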

A short description of series [5]: Half life in mouse liver microsomes. It is filed as ADME, Microsome.
Series [6] has as its target 11-beta-hydroxysteroid dehydrogenase 1 (Homo sapiens, UniProt P28845). Description: Inhibition of human 11beta-HSD1 expressed in CHO cells using cortisone as substrate incubated for 30 mins prior to substrate addition measured after 120 mins by chemiluminescence assay.
Series [7] deals with T2, 11-beta-hydroxysteroid dehydrogenase type 2 (Homo sapiens, UniProt P80365).
T2 sequence (P80365 whole entry): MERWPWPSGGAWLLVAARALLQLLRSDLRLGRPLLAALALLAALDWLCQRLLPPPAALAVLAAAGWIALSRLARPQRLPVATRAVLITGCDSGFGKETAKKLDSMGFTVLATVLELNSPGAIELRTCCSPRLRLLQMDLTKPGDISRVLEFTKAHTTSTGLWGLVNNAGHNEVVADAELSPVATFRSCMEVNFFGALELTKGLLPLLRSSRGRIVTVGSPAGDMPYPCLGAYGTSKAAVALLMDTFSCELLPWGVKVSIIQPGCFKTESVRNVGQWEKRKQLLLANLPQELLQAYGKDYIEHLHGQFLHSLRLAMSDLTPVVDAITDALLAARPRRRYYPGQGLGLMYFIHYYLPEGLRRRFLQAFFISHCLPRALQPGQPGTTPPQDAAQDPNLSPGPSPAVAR
The series is described as follows: Inhibition of human 11beta-HSD2 expressed in CHO cells using […] as substrate incubated for 30 mins prior to substrate addition measured after 120 mins by scintillation counting analysis. It is filed as cell-based.

Series [8] can be described thus: Half life in C57B6 mouse at 2 mg/kg, iv. It is filed as ADME, organism-based. More on the design: dose 2 mg/kg, route intravenous. The conditions noted are these: in vivo. In short, it runs like this:
(§1)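 Male C57B6 mice. IV dose of 2 mg/kg in 50% DMSO/50% PEG200. Oral dose of 10 mg/kg in 2% Tween/0.5% methyl cellulose in water. Values are PK parameters from the iv and po arms.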

Series [9] in a line: Volume of distribution at steady state in C57B6 mouse at 2 mg/kg, iv. It is filed as ADME, organism-based. The arrangement: dose 2 mg/kg, route intravenous. The conditions noted are these: in vivo, read-out: Vdss. In short, it runs like this:
as §1

Series [10] in a line: Oral bioavailability in C57B6 mouse at 10 mg/kg. It is filed as ADME, organism-based. The conditions noted are these: in vivo. In short, it runs like this: as §1
The nature of series [11]: AUC in C57B6 mouse at 2 mg/kg, iv. It is filed as ADME, organism-based. The arrangement: dose 2 mg/kg, route intravenous. The conditions noted are these: plasma. In short, it runs like this: as §1
The nature of series [12]: Clearance in C57B6 mouse at 2 mg/kg, iv. It is filed as ADME, organism-based. More on the design: dose 2 mg/kg, route intravenous. The conditions noted are these: in vivo. The essentials:
as §1

Series [13] is described as follows: Tmax in C57B6 mouse at 10 mg/kg, po. It is filed as ADME, organism-based. The arrangement: dose 10 mg/kg, route oral. The conditions noted are these: in vivo. In short, it runs like this: as §1
A short description of series [14]: Cmax in C57B6 mouse at 10 mg/kg, po. It is filed as ADME, organism-based. More on the design: dose 10 mg/kg, route oral. The conditions noted are these: in vivo. The essentials:
as §1

A short description of series [15]: AUC in C57B6 mouse at 10 mg/kg, po. It is filed as ADME, organism-based. The arrangement: dose 10 mg/kg, route oral. The conditions noted are these: plasma. In short, it runs like this: as §1
A further series deals with Cytochrome P450 2C9 (Homo sapiens, UniProt P11712). Description: Inhibition of CYP2C9 (unknown origin). It is filed as ADME.
Series [16] in a line: Half life in C57B6 mouse at 10 mg/kg, po. It is filed as ADME, organism-based. More on the design: dose 10 mg/kg, route oral. The conditions noted are these: in vivo. The essentials:
as §1

The species entered for series [17] is Mus musculus. The series is described as follows: Toxicity in C57B6 DIO mouse assessed as body weight gain at after 31 days. The conditions noted are these: in vivo, po, 744 h.

T1 sequence (P50172 whole entry): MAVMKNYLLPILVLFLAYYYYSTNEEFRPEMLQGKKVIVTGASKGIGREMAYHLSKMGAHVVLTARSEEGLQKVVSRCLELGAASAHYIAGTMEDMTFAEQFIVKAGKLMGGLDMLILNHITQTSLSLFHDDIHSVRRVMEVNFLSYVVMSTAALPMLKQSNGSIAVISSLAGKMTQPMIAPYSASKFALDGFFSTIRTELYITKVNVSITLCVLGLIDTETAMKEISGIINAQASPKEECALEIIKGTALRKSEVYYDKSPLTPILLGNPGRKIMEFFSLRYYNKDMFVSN
Chain of 11-beta-hydroxysteroid dehydrogenase 1 (Homo sapiens, UniProt P28845) (P28845 whole entry): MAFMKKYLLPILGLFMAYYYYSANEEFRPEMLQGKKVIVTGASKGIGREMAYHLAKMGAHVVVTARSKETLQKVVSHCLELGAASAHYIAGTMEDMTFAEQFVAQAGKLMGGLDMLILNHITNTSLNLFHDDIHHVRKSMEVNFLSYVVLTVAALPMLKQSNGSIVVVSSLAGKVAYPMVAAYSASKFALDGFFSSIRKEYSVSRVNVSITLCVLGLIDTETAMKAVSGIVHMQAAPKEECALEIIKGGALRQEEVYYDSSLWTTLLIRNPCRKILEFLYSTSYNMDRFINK
Chain of Cytochrome P450 2C9 (P11712 whole entry): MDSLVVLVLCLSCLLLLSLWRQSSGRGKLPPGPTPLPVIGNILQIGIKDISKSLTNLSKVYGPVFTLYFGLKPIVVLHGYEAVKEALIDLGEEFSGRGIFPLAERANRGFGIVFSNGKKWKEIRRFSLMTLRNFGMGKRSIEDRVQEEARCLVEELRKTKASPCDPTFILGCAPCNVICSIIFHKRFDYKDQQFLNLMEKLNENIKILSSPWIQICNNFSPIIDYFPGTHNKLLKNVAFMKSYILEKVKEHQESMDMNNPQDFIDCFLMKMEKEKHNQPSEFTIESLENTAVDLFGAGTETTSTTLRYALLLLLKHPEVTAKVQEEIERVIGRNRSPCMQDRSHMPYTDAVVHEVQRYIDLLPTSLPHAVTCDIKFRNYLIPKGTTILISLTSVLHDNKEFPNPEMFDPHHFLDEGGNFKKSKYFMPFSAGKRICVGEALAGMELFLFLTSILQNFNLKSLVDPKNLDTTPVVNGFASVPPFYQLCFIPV

With `C[C@@H]1CN(c2ccc(F)cc2C(F)(F)F)CCN1S(=O)(=O)c1cn(C)c(C(C)(O)C(F)(F)F)n1` (some centres not stated), the inhibition in vivo at 10 mg/kg with Mus musculus [1] was 33%. The half-life is 10 min in series [2] and 30 min in series [5]. Moreover, the IC50 in series [3] was 0.018 µM; in series [4] it was 0.077 µM.
For `C[C@@H]1CN(c2ccc(F)cc2C(F)(F)F)CCN1S(=O)(=O)c1nc(C(C)(O)C(F)(F)F)n(C)n1` (some centres not stated) the same measures were 38%, 10 min, 23 min, 1.39 µM and 0.165 µM.
With `C[C@@H]1CN(c2ccc(F)cc2C(F)(F)F)CCN1S(=O)(=O)c1ccc(C(C)(O)C(F)(F)F)s1` (some centres not stated), the inhibition in vivo at 10 mg/kg in the series with Mus musculus [1] was found to be 44%. The results for the half-life in series [2] and in [5] were above 30 min and 17 min, respectively. Further, the IC50 was 0.015 µM in series [6], 0.01 µM in [3] and 0.01 µM in series [4].
On to `C[C@@H]1CN(c2ccc(F)cc2C(F)(F)F)CCN1S(=O)(=O)c1ccc([C@@](C)(O)C(F)(F)F)s1`, for which the concentration for half-maximal inhibition (IC50) is above 100 µM in series [7], 0.017 µM in [6], 0.01 µM in series [3] and 0.01 µM in series [4]. The half-life is 570 min in [8], above 30 min in series [2] and 17 min in series [5]. Also, the inhibition in vivo at 10 mg/kg in the series with Mus musculus [1] was determined as 80%. For the same compound, in series [9], the Vd stood at 5.8 L/kg. In addition, the bioavailability in [10] stood at 19%. Further, the AUC was 3590 ng·h/mL in series [11] and 3400 ng·h/mL in [15]. In series [12], this compound had a clearance of 9 mL/min/kg. In series [13], the Tmax came out at 30 min. Moreover, the Cmax in series [14] is 449 ng/mL.
With `C[C@@H]1CN(c2ccc(F)cc2C(F)(F)F)CCN1S(=O)(=O)c1ccc([C@](C)(O)C(F)(F)F)s1`, the inhibition in vivo at 10 mg/kg in the series on Mus musculus [1] was 5%. Further, the half-life in [2] and in series [5] was above 30 min each time. The IC50 in series [6], in [3] and in [4] was 0.01 µM in each case.
As for `C[C@@H]1CN(c2ccc(C(N)=O)cc2C(F)(F)F)CCN1S(=O)(=O)c1ccc([C@@](C)(O)C(F)(F)F)s1`, the inhibition in vivo at 10 mg/kg with Mus musculus [1] is 87%. Further, the half-life in series [2] and in [5] was 17 min in each case. For the same compound, the “inhibition (INH)” value at Cytochrome P450 2C9 is given as “Active”.
For the compound `C[C@@H]1CN(c2ccc(C(N)=O)cc2C(F)(F)F)CCN1S(=O)(=O)c1ccc([C@](C)(O)C(F)(F)F)s1`, in the series with Mus musculus [1], the inhibition in vivo at 10 mg/kg is 86%. Also, the half-life in [2] amounted to 10 min; in series [5], 17 min. Also, the “inhibition (INH)” value against Cytochrome P450 2C9 is “Active”.
For `C[C@@H]1CN(c2ccc(F)cc2C(F)(F)F)CCN1S(=O)(=O)c1ccc([C@@](O)(C(N)=O)C(F)(F)F)cc1`, in the series with Mus musculus [1], the inhibition in vivo at 10 mg/kg is below 10%. The half-life turned out to be 10 min in [2] and 30 min in series [5]. In addition, the IC50 in series [3] turned out to be 0.048 µM; in [4], 0.04 µM.
In the case of `C[C@@H]1CN(c2ccc(F)cc2C(F)(F)F)CCN1S(=O)(=O)c1ccc([C@](O)(C(N)=O)C(F)(F)F)cc1`, the inhibition in vivo at 10 mg/kg in the series with Mus musculus [1] was below 10%. The half-life in series [2] is 27 min; in [5], 30 min. Also, the IC50 in series [3] worked out at 0.041 µM; in [4], 0.02 µM.
As to `C[C@@H]1CN(c2ccc(F)cc2C(F)(F)F)CCN1S(=O)(=O)c1cccc([C@@](O)(C(N)=O)C(F)(F)F)c1`, the IC50 in [7] was above 100 µM; in [6], 0.023 µM; in series [3], 0.01 µM; in series [4] it was 0.01 µM. For the same compound, the half-life is 252 min in series [8], 18 min in series [2], 30 min in series [5] and 168 min in series [16]. For the same compound, the inhibition in vivo at 10 mg/kg in the series with Mus musculus [1] is 82%. Further, in series [9], the Vd worked out at 1.8 L/kg. In series [10], this compound gave a bioavailability of 46%. In addition, the area under the curve (AUC) came out at 6130 ng·h/mL in series [11] and 14000 ng·h/mL in [15]. The same compound displayed a clearance in [12] of 5.4 mL/min/kg. In addition, the Tmax in series [13] is 120 min. This compound had a Cmax in [14] of 1550 ng/mL.
For `C[C@@H]1CN(c2ccc(F)cc2C(F)(F)F)CCN1S(=O)(=O)c1cccc([C@](O)(C(N)=O)C(F)(F)F)c1`, in the series with Mus musculus [1], the inhibition in vivo at 10 mg/kg came to 38%. The half-life in series [2] and in [5] was below 2 min throughout. The half-inhibitory concentration (IC50) in series [6] stood at 0.051 µM; in series [3], 0.01 µM; in [4], 0.01 µM.
`C[C@@H]1CN(c2ccc(F)cc2C(F)(F)F)CCN1S(=O)(=O)c1ncc([C@@](O)(C(N)=O)C(F)(F)F)s1`: in the series with Mus musculus [1], the inhibition in vivo at 10 mg/kg stood at 83%. The figures for the half-life in [2] and in [5] were 21 min and 18 min, respectively.
Take `C[C@@H]1CN(c2ccc(F)cc2C(F)(F)F)CCN1S(=O)(=O)c1ncc([C@](O)(C(N)=O)C(F)(F)F)s1`: the inhibition in vivo at 10 mg/kg with Mus musculus [1] was found to be 17%. The values for the half-life in series [2] and in series [5] were 19 min and above 30 min, respectively.
In the case of `C[C@@H]1CN(c2ccc(F)cc2C(F)(F)F)CCN1S(=O)(=O)c1ccc([C@](O)(C(N)=O)C(F)(F)F)s1`, in the series on Mus musculus [1], the inhibition in vivo at 10 mg/kg amounted to 50%. For the same compound, the half-life in series [2] and in series [5] was 18 min each time. Further, the IC50 in series [6] came out at 0.145 µM; in [3], 0.01 µM; in [4] it was 0.01 µM.
As for `C[C@@H]1CN(c2ccc(F)cc2C(F)(F)F)CCN1S(=O)(=O)c1ccc(C(O)(c2nnc[nH]2)C(F)(F)F)s1` (some centres not stated), the inhibition in vivo at 10 mg/kg in the series with Mus musculus [1] stood at 57%. In series [5], this compound gave a half-life of 26 min.
Consider `CN(CCOc1ccc(CC2SC(=O)NC2=O)cc1)c1ccccn1` (configuration not stated) [ROSIGLITAZONE], for which the Activity result in the series listed under Mus musculus [17] was “Non-toxic”.
